Source: ChEMBL document CHEMBL1134786, “Novel potent inhibitors of lipid peroxidation with protective effects against reperfusion arrhythmias” (J Med Chem, 2001)

Tests used:
Rattus norvegicus [1] = species: Rattus norvegicus; test: Evaluated for the interaction with 0.2 mM of the stable free radical DPPH.; format: functional
How it was run: (§1)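 Compounds were reacted with the stable free radical DPPH at 0.2 mM. The IC50 (mM) is the concentration that reacts with half of the radical.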

Rattus norvegicus [2] = species: Rattus norvegicus; test: Inhibition of in vitro peroxidation (LP) of rat Hepatic microsomal membrane lipid; format: functional
How it was run: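 Rat liver microsomal membranes were subjected to lipid peroxidation induced by ferrous ions and ascorbate. Values are mean ± SEM, n = 3.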

Rattus norvegicus [3] = species: Rattus norvegicus; test: Effect on in vitro myocardial electrical activity (arrhythmia score) at 5 uM; format: functional, Myocardium
Rattus norvegicus [4] = species: Rattus norvegicus; test: Effect on in vitro accumulation of MDA content in heart, at conc of 5 uM; format: functional
Rattus norvegicus [5] = species: Rattus norvegicus; test: Effect of compound on in vitro accumulation of MDA content in heart at concentration of 5 uM; format: functional
Rattus norvegicus [6] = species: Rattus norvegicus; test: The compound was evaluated for the interaction with 0.2 mM of the stable free radical DPPH; format: functional; how it was run: as §1

Cc1c(C)c2c(c(C)c1O)CCC(C)(C(=O)Nc1ccc3c(c1)Cc1cc(NC(=O)CCCCC4CCSS4)ccc1-3)O2 (stereo not given)
IC50 (Rattus norvegicus [1]): 20 µM
IC50 (Rattus norvegicus [2]): 2.58 µM

O=C(O)CCCCC1CCSS1 (stereo not drawn) [LIPOIC ACID, ALPHA]
Arrhythmia score (Rattus norvegicus [3]): 6.3
MDA content (Rattus norvegicus [4]): 1.03 µM (g of tissue)-1
IC50 (Rattus norvegicus [1]): > 400 µM
IC50 (Rattus norvegicus [2]): > 1000 µM

Cc1c(C)c2c(c(C)c1O)CCC(C)(C(=O)O)O2 (stereo not given) [TROLOX]
Arrhythmia score (Rattus norvegicus [3]): 3.15
MDA content (Rattus norvegicus [5]): 1.07 uM (g of tissue)-1
IC50 (Rattus norvegicus [2]): 24.8 µM
IC50 (Rattus norvegicus [6]): 45 µM
